From PubChem BioAssay AID493015 (Southern Research Specialized Biocontainment Screening …, 2011) come the findings set out here.

In this assay the test system is HEp-2 cells, viability, luminescence (cytotoxicity counter-screen). The experiment in a line: HEp-2 viability loss, luminescent readout – cell-based, synthesized compounds, set 4, cytotoxicity control for RSV inhibitor project, dose response (AID 493015). The procedure, abridged: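 Assay system: HEp-2 human cell line, uninfected, for cytotoxicity; Medium: DMEM/F12 at pH 7.5 with heat-inactivated FBS; Compound: eight twofold dilutions, 50 to 0.39 µM final, 0.5% DMSO; Incubation: compound exposure of 6 days at 37 °C, 5% CO2; Measured by: CellTiter-Glo luminescence; Controls: cell-only wells as reference; Replication: each concentration tested in triplicate.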

The source made the active and inactive calls.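 How the source made its calls: active means cell viability under 70% at any tested dose, a measure not printed in our tables; inactive means the rest.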

As usually defined, the CC50 is the concentration giving 50% cytotoxicity. Consider `Cc1ccc2c(c1)CCN2C(=O)[C@@H]1CCCN1S(=O)(=O)c1cccc2cccnc12`, for which the CC50 was 18.1 µM.
For `O=C(Nc1ccccc1)[C@@H]1CCCN1S(=O)(=O)c1cccc2cccnc12`, the CC50 was 49 µM.
The value for `COc1ccccc1CNC(=O)C1CCN(S(=O)(=O)c2cccc3nonc23)CC1` was > 50 µM (inactive); that for `CC(C)c1ccccc1NC(=O)[C@@H]1CCCN1S(=O)(=O)c1cccc2cccnc12` was 16.5 µM.
Under `Cc1cccc(NC(=O)[C@@H]2CCCN2S(=O)(=O)c2cccc3cccnc23)c1` stands 27.6 µM.
